Rows were chosen to be rich in hits. Some 2.1% of all compounds tested hit in one or more screens of this group.
SUMO1-SIM PPI: modulators of SUMO1 protein-protein interactions, primary screen, biochemical, uHTS | inhibition, % at 20 µM | 0.33% of 360,000 active | Small ubiquitin-related modifier 1 (Homo sapiens), P63165 | SUMO1 binding to a labelled peptide, TR-FRET, 1 h; in the data active = inhibition above about 37%
Scp1 inh: Scp-1 phosphatase inhibitors, primary screen, biochemical, colorimetric, uHTS; Carboxy-terminal domain RNA polymerase II polypeptide A small phosphatase 1 (Homo …; Recombinant Scp1, phosphopeptide, malachite green phosphate absorbance; inhibition, % at 20 µM; 0.88% of 340,000 active; AID 493091, 2011;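 active = inhibition above about 50% at 20 µM, limit read from the data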
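Assay system: SCP-1 catalytic fragment, aa 76-261 | Buffer or medium: Tris acetate buffer pH 5.5 with MgCl2 and Tween-20 | Compound: One concentration, 20 µM, with 1.0% DMSO | Also added: Phospho 17-mer peptide substrate | Signal: Absorbance at 630 nm | Incubation: 45 min enzyme reaction at room temperature | Measure: % inhibition of SCP-1 phosphate liberation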
GRK2 aptamer HTS: compounds blocking aptamer binding on GRK2 – biochemical, human GRK2, bead flow cytometry, HTS, primary screen; 0.59% of 330,000 active; Beta-adrenergic receptor kinase 1 (Homo sapiens), P25098; inhibition of aptamer binding, % at 10 µM; FAM-aptamer displacement from GRK2;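 active = inhibition of aptamer binding above 40%, roughly 3 SD of noise, on plates passing a quality check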;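 also: median bead fluorescence of bound FAM aptamer so fluorescent compounds give negative values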
STEP block: STEP phosphatase inhibitors, primary screen, biochemical, fluorescence intensity, uHTS; Tyrosine-protein phosphatase non-receptor type 5 (Homo sapiens), P54829; recombinant STEP, OMFP fluorogenic substrate; inhibition, % at 20 µM; 0.25% of 360,000 active; AID 588621, 2011;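 active = inhibition at 20 µM, scaled per plate between control wells, above about 37%, limit read from the data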
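Material: STEP (striatal-enriched tyrosine phosphatase) enzyme, cell-free; Compound dosing: 20 µM single dose in 1% DMSO; Technique: fluorescence read at 480 nm ex / 540 nm em; Times: reaction 20 min, ambient temperature; Medium: 50 mM Bis-Tris pH 6.0 with 2.5 mM DTT and 0.005% Tween 20; Also added: OMFP at 25 µM.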
LMPTP block: LMPTP phosphatase inhibitors, primary screen, biochemical, fluorescence intensity, uHTS; recombinant LMPTP-A, OMFP fluorogenic substrate; 0.22% of 360,000 active; inhibition, % at 20 µM;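 active = compounds that cut the enzyme signal by at least half of the control window in the single-dose screen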
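Test system: LMPTP-A phosphatase enzyme. Amount: LMPTP-A at 0.625 nM final in the reaction. Reagent: OMFP substrate, 400 µM final. Times: 50 min at room temperature. Signal: endpoint fluorescence intensity from OMFP dephosphorylation. Read-out basis: % inhibition. Benchmarks: no-enzyme and uninhibited controls.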
DNMT1 inh: human DNMT1 methyltransferase inhibitors, primary screen, biochemical, molecular beacon, fluorescence, HinP1I cleavage, uHTS. AID 588458, 2011. DNA (cytosine-5)-methyltransferase 1 (Homo sapiens), P26358. 0.83% of 360,000 active. inhibition (reported as % activation of signal), % at 10 µM; in the data active = inhibition above about 50%
Target sequence (P26358 504-1616 limits assumed): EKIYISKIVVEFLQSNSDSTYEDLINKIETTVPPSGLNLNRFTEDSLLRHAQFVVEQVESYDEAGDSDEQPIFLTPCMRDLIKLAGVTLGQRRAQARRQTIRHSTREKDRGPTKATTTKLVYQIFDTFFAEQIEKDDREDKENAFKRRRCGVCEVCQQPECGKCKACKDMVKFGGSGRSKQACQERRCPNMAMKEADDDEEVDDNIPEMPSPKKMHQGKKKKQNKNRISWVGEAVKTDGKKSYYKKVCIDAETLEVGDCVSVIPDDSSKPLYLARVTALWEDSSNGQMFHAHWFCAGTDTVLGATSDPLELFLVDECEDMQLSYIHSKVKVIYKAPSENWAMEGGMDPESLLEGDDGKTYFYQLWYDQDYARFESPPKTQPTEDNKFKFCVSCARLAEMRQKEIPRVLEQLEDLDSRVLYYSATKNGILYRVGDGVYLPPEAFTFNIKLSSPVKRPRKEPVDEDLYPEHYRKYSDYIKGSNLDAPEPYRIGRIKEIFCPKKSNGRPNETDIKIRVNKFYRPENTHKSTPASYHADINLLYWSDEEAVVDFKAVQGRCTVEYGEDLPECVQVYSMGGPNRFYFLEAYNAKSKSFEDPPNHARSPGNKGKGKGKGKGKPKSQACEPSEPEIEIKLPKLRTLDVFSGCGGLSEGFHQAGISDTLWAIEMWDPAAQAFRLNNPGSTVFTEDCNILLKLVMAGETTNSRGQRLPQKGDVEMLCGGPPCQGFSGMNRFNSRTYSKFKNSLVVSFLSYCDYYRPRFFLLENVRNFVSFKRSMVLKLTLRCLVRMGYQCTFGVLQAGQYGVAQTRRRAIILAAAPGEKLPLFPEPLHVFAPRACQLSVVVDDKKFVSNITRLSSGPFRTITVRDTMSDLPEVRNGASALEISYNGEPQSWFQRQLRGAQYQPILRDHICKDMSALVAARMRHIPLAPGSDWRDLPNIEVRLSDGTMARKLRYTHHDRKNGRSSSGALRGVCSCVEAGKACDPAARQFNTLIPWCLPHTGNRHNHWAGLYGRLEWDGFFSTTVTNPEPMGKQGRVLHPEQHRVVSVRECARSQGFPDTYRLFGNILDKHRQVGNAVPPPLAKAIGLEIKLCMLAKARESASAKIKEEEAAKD
DNMT1 interf DR: spectral interference with molecular beacon fluorescence, dose response, artefact control for DNMT1 inhibitor project, biochemical, fluorescent molecular beacon. spectral interference counter-screen. 200 tested, under 10 active. shares compounds with DNMT1 inh. IC50, µM; call rule not given here
DNMT1 inh conf: DNMT1 methyltransferase inhibitor retest, confirmation, biochemical, molecular beacon, fluorescence, single concentration. shares compounds with DNMT1 inh. DNMT1 molecular beacon HinP1I cleavage. inhibition, % at 10 µM. 8% of 2,300 active. AID 602385, 2012;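 active = average inhibition of at least 30% in the single-concentration confirmation test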
Beacon interf: counter-screen for DNMT1 inhibitors: spectral interference. shares compounds with DNMT1 inh. DNMT1 molecular beacon spectral interference counterscreen, fluorescence 485/520. activation (fluorescence interference), % at 10 µM. 1% of 2,300 active. AID 602387;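 active = activation of at least 30% at 10 µM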;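 also: DNMT1 catalytic domain with a HinP1I cleavage step and a FAM/dabcyl DNA beacon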
Each line names hits and unclear results; the compound was inactive in the other large screens (follow-up assays come after a bar, where shown).

COc1ccc(CCNc2ccc(C(CC(N)=O)NC(=O)Cc3cccc4ccccc34)cc2[N+](=O)[O-])cc1 (stereo not drawn)	none
NC(=O)c1sc2nc(-c3ccco3)ccc2c1N	DNMT1 inh 98 | DNMT1 inh conf inactive | Beacon interf inactive
CCOC(=O)c1c(C)[nH]c(C(=O)OC(C)C(=O)Nc2ccc(C)cc2)c1C (stereo not drawn)	DNMT1 inh 74 (no result: Scp1 inh, GRK2 aptamer HTS) | DNMT1 inh conf inactive | Beacon interf inactive
O=[N+]([O-])c1ccc(-c2cc(-c3ccc(Cl)cc3)n[nH]2)cc1	SUMO1-SIM PPI 47, DNMT1 inh 91 | DNMT1 inh conf inactive | Beacon interf inactive
O=C(O)CSc1cc(C(=O)c2ccccc2O)cn2c(=O)c3c4c(sc3nc12)CCCC4	Scp1 inh 66.0, STEP block 95.5, DNMT1 inh 73.4 (no result: GRK2 aptamer HTS) | DNMT1 interf DR inactive | DNMT1 inh conf 60.6 | Beacon interf inactive
COc1ccc(NC(=S)NCCc2ccccc2)c(C)c1	none
Cc1c(NS(=O)(=O)c2cccc(C(=O)NCc3ccco3)c2)c(=O)n(-c2ccccc2)n1C	DNMT1 inh 78 (no result: GRK2 aptamer HTS) | DNMT1 inh conf inactive | Beacon interf inactive
O=C(CC(c1ccccc1)C1CCCCC1=O)c1ccccc1 (stereo not drawn)	none (no result: GRK2 aptamer HTS)
Cc1ccc(CNC(=O)CCS(=O)(=O)c2ccc(Cl)cc2)cc1	none
O=C(CSc1nnc(SCc2ccccc2)s1)N/N=C/C=C/c1ccco1	Scp1 inh 83.5, DNMT1 inh 97.9 | DNMT1 inh conf inactive | Beacon interf inactive
CCN1C(=O)[C@H]2[C@@H](c3ccc(-c4cccc(Cl)c4)cc3)N[C@@](C)(C(=O)OC)[C@H]2C1=O	none
O=C(O)C(c1ccccc1)N1C(=O)/C(=C\c2ccc(-c3ccccc3Cl)o2)SC1=S (stereo not drawn)	SUMO1-SIM PPI 92, STEP block 45, LMPTP block 77, DNMT1 inh 98 | DNMT1 interf DR 34 | DNMT1 inh conf 69 | Beacon interf inactive
COc1ncccc1C(=O)N1CCCC(C(=O)Nc2cccc(-c3ccc(F)cc3)c2)C1 (stereo not drawn)	none (no result: Scp1 inh, GRK2 aptamer HTS)
O=C(Cn1cncn1)N/N=C/c1ccccc1O	none
COc1ccc2[nH]c(C)c(CCN3C(=O)C4C5C=CC(C5)C4C3=O)c2c1 (stereo not drawn)	DNMT1 inh 82 | DNMT1 inh conf inactive | Beacon interf inactive
O=c1c2c3c(sc2[nH]c(=S)n1Cc1ccco1)CCC3	SUMO1-SIM PPI 43.4, DNMT1 inh 83.1 | DNMT1 inh conf inactive | Beacon interf inactive
COc1cccc(N(C(=O)Cn2nnc(-c3ccc(Cl)cc3)n2)C(C(=O)NCC2CCCO2)c2ccc(C)cc2)c1 (stereo not drawn)	DNMT1 inh 58.7 | DNMT1 inh conf inactive | Beacon interf inactive
Cc1ccc(S(=O)(=O)Nc2ccc3c(c2)CC(=O)N([C@H](C)CO)C[C@@H](C)[C@H](CN(C)S(=O)(=O)c2ccccc2)O3)cc1	none
COCCNC(=S)N/N=C(\C)c1ccc(OC(F)F)cc1	DNMT1 inh 62 | DNMT1 inh conf inactive | Beacon interf inactive
CCN(C(=O)CSc1nc2scc(-c3ccccc3)c2c(=O)n1N)C1CCS(=O)(=O)C1 (stereo not drawn)	none (no result: GRK2 aptamer HTS)
Cc1cc[n+](CC(=O)c2cccc([N+](=O)[O-])c2)c2ccccc12	DNMT1 inh 52.9 | DNMT1 interf DR inactive | DNMT1 inh conf 42.6 | Beacon interf inactive
CCOC(=O)c1ccc(Cl)c(NC(=O)c2ccc(-c3ccccc3)cc2)c1	none
O=C(CSc1nnc(-c2ccc(OC(F)F)cc2)o1)NC(=O)NCc1ccco1	DNMT1 inh 82.7 | DNMT1 inh conf inactive | Beacon interf inactive
OC(CNC1CCCC1)COc1ccccc1Br (stereo not drawn)	none
O=C(CNS(=O)(=O)c1c(F)cc(F)cc1Br)OCC(=O)N1CCCC1=O	none
Cc1ccc(S(=O)(=O)N2CCCC(C(=O)NCc3ccccc3F)C2)cc1 (stereo not drawn)	none
Cc1cc(C)cc(OCc2nc3ncc(Br)cc3[nH]2)c1	DNMT1 inh 59.4 | DNMT1 inh conf inactive | Beacon interf inactive
COc1cc(/C=C2\C(=N)N3N=C(S(C)(=O)=O)SC3=NC2=O)ccc1OS(=O)(=O)c1ccccc1	none (no result: SUMO1-SIM PPI, Scp1 inh, STEP block, LMPTP block, DNMT1 inh)
CCn1c2ccccc2c2cc(NC(=O)c3ccc(=O)oc3)ccc21	none
CC(NC(=O)CN(c1ccc(Cl)cc1)S(C)(=O)=O)c1ccccc1 (stereo not drawn)	DNMT1 inh 58 | DNMT1 inh conf inactive | Beacon interf inactive
COc1ccc(N2CCN(Cc3cc(=O)oc4ccc(C)cc34)CC2)cc1	none
O=C1/C(=C\c2ccc(-c3ccccc3[N+](=O)[O-])o2)C(c2ccccc2)=NN1c1ccccc1	DNMT1 inh 62.8 | DNMT1 inh conf inactive | Beacon interf inactive
O=C(Cc1cccs1)Nc1ccc(S(=O)(=O)Nc2ncccn2)cc1	DNMT1 inh 68 | DNMT1 inh conf inactive | Beacon interf inactive
CC1(C)C(=O)Nc2ccccc2N1C(=O)COc1cccnc1[N+](=O)[O-]	DNMT1 inh 57.9 | DNMT1 inh conf inactive | Beacon interf inactive
O=C(O)c1cccc(-n2cccc2/C=C2\NC(=O)N(Cc3ccc(F)cc3)C2=O)c1	DNMT1 inh 107 | DNMT1 inh conf inactive | Beacon interf inactive
Cc1ccc(C(=O)NCCCNCCCN(C)C)cn1	DNMT1 inh 53 | DNMT1 inh conf inactive | Beacon interf inactive
CC(=O)Nc1ccc(S(=O)(=O)N(C)CC(=O)OC(C)C(=O)NC2CCCCC2)cc1 (stereo not drawn)	none
Nc1sccc1C(=O)NC1CC1	none (no result: Scp1 inh, GRK2 aptamer HTS, STEP block, DNMT1 inh)
C[n+]1cccc2c(Br)ccc([O-])c21	SUMO1-SIM PPI 49, LMPTP block 53, DNMT1 inh 84 | DNMT1 inh conf inactive | Beacon interf inactive

Screens (PubChem BioAssay)
